Measured values from paper PMC10245299 (Bioorganic & medicinal chemistry letters, 2022).
Where two headings read alike, the source gives them in different places.

Experiments:
[1] = Stability in 5 mg/mL K562 extract in lysis buffer; type: in vitro ADME; conditions: n=2
K562 cells [2] = conditions: read-out: Toxicity IC50, control compounds; cited from earlier work
[3] = by 24 hours in plasma; cited from earlier work
[4] = Stability in 50% plasma in phosphate buffered saline; type: in vitro ADME
K562 cells [5] = test: Direct toxicity against K562 cells; type: cell-based; conditions: Homo sapiens, K562, 72 h, read-out: Toxicity IC50
Method in brief: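 Test compounds were applied directly to K562 cells, without T cells, to measure direct toxicity. n=3.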

**Q.** What does the source list for C/C(=C\CCP(=O)(OCOC(=O)C(C)(C)C)OCOC(=O)C(C)(C)C)CO [Compound 5]?
**A.** K562 extract (4 h, percent remaining) [1]: totally disappeared; IC50 (K562 cells [2]): > 100 µM; percent metabolized in plasma [3]: 95%

**Q.** For CCOC(=O)[C@H](C)NP(=O)(CCC=C(C)C)N[C@@H](C)C(=O)OCC [Compound 12], which remaining at 24 h [4] is on record?
**A.** ≥ 70%

**Q.** Which IC50 (K562 cells [2]) does the source give for CCOC(=O)CNP(=O)(CC/C=C(\C)CO)Oc1ccccc1 (centres unmarked) [Compound 6] here?
**A.** > 100 µM

**Q.** Which IC50 (K562 cells [5]) does the source give for CCOC(=O)CNP(=O)(CC/C=C(\C)CO)NCC(=O)OCC [Compound 16] here?
**A.** 10 to 100 µM

**Q.** With COC(=O)[C@@H](NP(=O)(CC/C=C(\C)CO)N[C@H](C(=O)OC)C(C)C)C(C)C [Compound 17] as the compound, how does the IC50 (K562 cells [5]) read?
**A.** 10 to 100 µM

**Q.** For C/C(=C\CCP(=O)(OCC(=O)OC(C)(C)C)Oc1ccccc1)CO (centres unmarked) [Compound 7], which IC50 (K562 cells [2]) is on record?
**A.** > 100 µM
